In brackets after ≈: the same amount, converted by molar mass. Activity calls are given as the source filed them. The rule behind the calls is not given here.
Tests used:
[1] = target: T1, Topoisomerase IV (Staphylococcus aureus) (UniProt P0C1U9+P0C1S7); test: Inhibition of decatenation activity of DNA topoisomerase 4 in Staphylococcus aureus ATCC 25923 using kDNA as substrate at 1 to 4 ug/ml after 1 hr using ethidium bromide staining by agarose gel electrophoresis; type: protein-complex assay
Method in brief: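 Kit-supplied S. aureus topoisomerase IV, 1 U, with 200 ng kDNA in the supplied assay buffer. Reactions ran 30 min at 37 °C with compound at 1, 4 or 32 µg/ml. They were stopped with STEB and extracted with chloroform/isoamyl alcohol (24:1). Products were run on 1% agarose in TAE for 1 h at 120 V and visualised with ethidium bromide under UV. Controls were no-enzyme, no-compound and ±DMSO.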

[2] = target: T2, DNA topoisomerase 4 (Staphylococcus epidermidis) (UniProt Q5HPI6+Q5HPI5); test: Inhibition of decatenation activity of DNA topoisomerase 4 in Staphylococcus epidermidis ATCC 35984 using kDNA as substrate at 1 to 4 ug/ml after 1 hr using ethidium bromide staining by agarose gel electrophoresis; type: protein assay
T2 sequence (Q5HPI5 whole entry, looked up): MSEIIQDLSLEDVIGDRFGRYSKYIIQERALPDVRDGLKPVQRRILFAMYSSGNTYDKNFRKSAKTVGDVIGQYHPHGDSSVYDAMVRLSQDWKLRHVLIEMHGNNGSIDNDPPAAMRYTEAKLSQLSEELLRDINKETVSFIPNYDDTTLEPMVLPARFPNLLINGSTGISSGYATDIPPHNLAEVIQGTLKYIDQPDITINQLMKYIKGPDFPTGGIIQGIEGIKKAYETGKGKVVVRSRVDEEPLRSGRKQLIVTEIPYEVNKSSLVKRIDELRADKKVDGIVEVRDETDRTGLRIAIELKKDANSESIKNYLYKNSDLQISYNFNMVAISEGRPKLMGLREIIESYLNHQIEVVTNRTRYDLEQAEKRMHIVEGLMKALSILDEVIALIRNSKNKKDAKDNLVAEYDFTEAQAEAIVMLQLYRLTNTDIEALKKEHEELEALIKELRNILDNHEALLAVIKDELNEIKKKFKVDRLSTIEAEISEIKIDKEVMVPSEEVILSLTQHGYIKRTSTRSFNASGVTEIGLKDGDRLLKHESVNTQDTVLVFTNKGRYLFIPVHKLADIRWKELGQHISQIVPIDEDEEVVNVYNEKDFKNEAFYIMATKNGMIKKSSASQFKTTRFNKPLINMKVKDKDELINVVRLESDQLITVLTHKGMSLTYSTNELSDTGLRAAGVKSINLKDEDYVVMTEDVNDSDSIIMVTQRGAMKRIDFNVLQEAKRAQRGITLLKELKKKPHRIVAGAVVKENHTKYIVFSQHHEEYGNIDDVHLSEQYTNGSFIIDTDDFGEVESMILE
T2 sequence (Q5HPI6 whole entry, looked up): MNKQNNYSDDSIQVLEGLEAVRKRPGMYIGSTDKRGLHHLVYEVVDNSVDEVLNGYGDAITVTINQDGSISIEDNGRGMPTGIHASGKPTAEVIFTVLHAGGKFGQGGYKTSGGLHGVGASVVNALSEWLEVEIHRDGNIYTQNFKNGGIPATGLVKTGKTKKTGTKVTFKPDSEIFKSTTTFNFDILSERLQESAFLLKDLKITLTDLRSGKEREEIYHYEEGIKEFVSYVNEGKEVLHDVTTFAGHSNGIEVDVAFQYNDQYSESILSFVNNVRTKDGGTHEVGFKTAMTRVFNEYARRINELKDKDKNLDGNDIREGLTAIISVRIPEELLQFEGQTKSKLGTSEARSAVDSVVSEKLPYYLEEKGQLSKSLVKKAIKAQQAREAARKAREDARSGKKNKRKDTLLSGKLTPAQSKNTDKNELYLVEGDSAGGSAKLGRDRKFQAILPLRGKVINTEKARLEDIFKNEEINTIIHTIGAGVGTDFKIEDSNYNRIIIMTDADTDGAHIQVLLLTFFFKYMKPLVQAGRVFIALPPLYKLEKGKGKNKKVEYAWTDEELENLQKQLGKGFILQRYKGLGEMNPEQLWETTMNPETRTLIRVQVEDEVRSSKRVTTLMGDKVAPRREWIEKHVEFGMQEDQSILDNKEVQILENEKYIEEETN

[3] = target: T1, Topoisomerase IV (Staphylococcus aureus); test: Inhibition of decatenation activity of DNA topoisomerase 4 in hospital methicillin-resistant Staphylococcus aureus 57/05 using kDNA as substrate at 1 to 4 ug/ml after 1 hr using ethidium bromide staining by agarose gel electrophoresis; type: protein-complex assay
[4] = target: T1, Topoisomerase IV (Staphylococcus aureus); test: Inhibition of decatenation activity of DNA topoisomerase 4 in hospital methicillin-resistant Staphylococcus aureus 81/05 using kDNA as substrate at 1 to 4 ug/ml after 1 hr using ethidium bromide staining by agarose gel electrophoresis; type: protein-complex assay
[5] = target: T2, DNA topoisomerase 4 (Staphylococcus epidermidis); test: Inhibition of decatenation activity of DNA topoisomerase 4 in hospital methicillin-resistant Staphylococcus epidermidis 23/04 using kDNA as substrate at 1 to 4 ug/ml after 1 hr using ethidium bromide staining by agarose gel electrophoresis; type: protein assay
[6] = test system: Staphylococcus epidermidis; test: Inhibition of biofilm formation in Staphylococcus epidermidis ATCC 12228 after 24 hrs using MTT staining by spectrophotometer analysis; type: functional, organism-based; conditions: ATCC 12228, 24 h
Method in brief: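 Biofilm was grown for 24 h at 37 °C in TSB with 0.5% glucose from 10^7 CFU/mL inoculum, mixed 1:1 with compound. Final concentrations were 0.125–4 or 0.25–8 µg/ml. Wells were PBS-washed and MTT-stained for 2 h at 37 °C, solubilized in DMSO/glycine buffer and read at 554 nm. IC50 (50% inhibition of biofilm formation) was taken from the dose-response curve; quadruplicates.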

[7] = test system: Staphylococcus epidermidis; test: Inhibition of biofilm formation in Staphylococcus epidermidis 23/04 after 24 hrs using MTT staining by spectrophotometer analysis; type: functional, organism-based; conditions: 23/04, 24 h
[8] = test system: Staphylococcus epidermidis; test: Inhibition of biofilm formation in Staphylococcus epidermidis 24/04 after 24 hrs using MTT staining by spectrophotometer analysis; type: functional, organism-based; conditions: 24/04, 24 h
[9] = test system: Staphylococcus epidermidis; test: Inhibition of biofilm formation in Staphylococcus epidermidis 151/04 after 24 hrs using MTT staining by spectrophotometer analysis; type: functional, organism-based; conditions: 151/04, 24 h
[10] = test system: Staphylococcus epidermidis; test: Inhibition of biofilm formation in Staphylococcus epidermidis ATCC 12228 at 4 ug/ml after 24 hrs using MTT staining by spectrophotometer analysis; type: functional; conditions: ATCC 12228, 24 h
Method in brief: (§1)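 Methicillin-resistant hospital isolates or ATCC strains of S. epidermidis were grown overnight in tryptone soy broth with 0.5% glucose. Inoculum of 10^7 CFU/mL was mixed 1:1 with compound in TSB-glucose and incubated 24 h at 37 °C. Non-adherent cells were washed off with PBS, and wells were stained with MTT (0.5% in PBS) for 2 h at 37 °C. Stain was solubilized in DMSO/glycine buffer and read at A554. Inhibition is relative to drug-free control; quadruplicates.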

[11] = target: T1, Topoisomerase IV (Staphylococcus aureus); test: Inhibition of decatenation activity of DNA topoisomerase 4 in Staphylococcus aureus ATCC 29213 using kDNA as substrate at 32 ug/ml […] using ethidium bromide staining by agarose gel electrophoresis; type: protein-complex assay
[12] = target: T2, DNA topoisomerase 4 (Staphylococcus epidermidis); test: Inhibition of decatenation activity of DNA topoisomerase 4 in Staphylococcus epidermidis ATCC 12228 using kDNA as substrate at 32 ug/ml after 1 hr using ethidium bromide staining by agarose gel electrophoresis; type: protein assay
[13] = target: T1, Topoisomerase IV (Staphylococcus aureus); test: Inhibition of decatenation activity of DNA topoisomerase 4 in hospital methicillin-resistant Staphylococcus aureus 53/05 using kDNA as substrate at 32 ug/ml after 1 hr using ethidium bromide staining by agarose gel electrophoresis; type: protein-complex assay
[14] = target: T1, Topoisomerase IV (Staphylococcus aureus); test: Inhibition of decatenation activity of DNA topoisomerase 4 in hospital methicillin-resistant Staphylococcus aureus 80/05 using kDNA as substrate at 32 ug/ml after 1 hr using ethidium bromide staining by agarose gel electrophoresis; type: protein-complex assay
[15] = target: T1, Topoisomerase IV (Staphylococcus aureus); test: Inhibition of decatenation activity of DNA topoisomerase 4 in hospital methicillin-resistant Staphylococcus aureus 573/11 using kDNA as substrate at 32 ug/ml after 1 hr using ethidium bromide staining by agarose gel electrophoresis; type: protein-complex assay
[16] = target: T2, DNA topoisomerase 4 (Staphylococcus epidermidis); conditions: 24/04, at 32 µg/mL
[17] = test system: CCRF-CEM; test: Cytotoxicity against human CCRF-CEM cells after 96 hrs by MTT assay; type: functional
Method in brief: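 Leukaemia/lymphoma lines seeded at 1×10^5 cells/ml in RPMI-1640 with 10% FCS and penicillin/streptomycin; incubated with serial dilutions at 37°C, 5% CO2; viability by MTT after 96 h; value is concentration reducing proliferation by 50%, with untreated controls undergoing at least three rounds of multiplication.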

[18] = Cytotoxicity against human HaCaT cells assessed as cell viability at 16 uM after 24 hrs by MTT assay relative to control; type: cell-based; conditions: read-out: Activity
Method in brief: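 HaCaT keratinocytes, 2.5x10^4 cells/well, in DMEM with 2% FBS, exposed 24 h to 16 µM compound, then 2 h with 0.5 mg/ml MTT; formazan dissolved in 0.04 M HCl/isopropanol, A570; viability as % of untreated control absorbance; three independent experiments in triplicate.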

[19] = test system: Staphylococcus epidermidis; test: Inhibition of biofilm formation in Staphylococcus epidermidis […]/[…] at 8 ug/ml after 24 hrs using MTT staining by spectrophotometer analysis; type: functional; conditions: 16/04, 24 h
[20] = test system: Staphylococcus epidermidis; test: Inhibition of biofilm formation in Staphylococcus epidermidis 23/04 at 8 ug/ml after 24 hrs using MTT staining by spectrophotometer analysis; type: functional; conditions: 23/04, 24 h
[21] = test system: Staphylococcus epidermidis; test: Inhibition of biofilm formation in Staphylococcus epidermidis 24/04 at 8 ug/ml after 24 hrs using MTT staining by spectrophotometer analysis; type: functional; conditions: 24/04, 24 h
[22] = test system: Staphylococcus epidermidis; test: Inhibition of biofilm formation in Staphylococcus epidermidis 31/04 at 8 ug/ml after 24 hrs using MTT staining by spectrophotometer analysis; type: functional; conditions: 31/04, 24 h; method in brief: as §1
[23] = test system: Staphylococcus epidermidis; test: Inhibition of biofilm formation in Staphylococcus epidermidis 63/04 at 8 ug/ml after 24 hrs using MTT staining by spectrophotometer analysis; type: functional; conditions: 63/04, 24 h; method in brief: as §1
[24] = test system: Staphylococcus epidermidis; test: Inhibition of biofilm formation in Staphylococcus epidermidis 151/04 at 8 ug/ml after 24 hrs using MTT staining by spectrophotometer analysis; type: functional; conditions: 151/04, 24 h

SMILES: O=C(O)c1cn(C2CC2)c2cc(N3CCNCC3)c(F)cc2c1=O [CIPROFLOXACIN]
- inhibition [1]: Active
- inhibition [2]: Active
- inhibition [3]: Active
- inhibition [4]: Active
- inhibition [5]: Active
- IC50 [6]: 7 µg/mL (≈ 21.1 µM)
- IC50 [7]: 42.8 µg/mL (≈ 129 µM)
- IC50 [8]: 12.9 µg/mL (≈ 39.1 µM)
- IC50 [9]: 13.1 µg/mL (≈ 39.5 µM)
- inhibition at 4 µg/mL [10]: 21.3%
- inhibition [11]: Active
- inhibition [12]: Active
- inhibition [13]: Active
- inhibition [14]: Active
- inhibition [15]: Active
- inhibition [16]: Active

SMILES: FC(F)(F)c1cccc(NC(S)=Nc2ccc(Cl)c(Cl)c2)c1
- CC50 [17]: 8 µM

SMILES: FC(F)(F)c1cccc(NC(=S)Nc2ccc(Cl)cc2)c1
- CC50 [17]: 12 µM

SMILES: Fc1ccc(NC(=S)Nc2cccc(C(F)(F)F)c2)cc1Cl
- inhibition [1]: Active
- inhibition [2]: Active
- inhibition [3]: Active
- inhibition [4]: Active
- inhibition [5]: Active
- IC50 [6]: 1.62 µg/mL (≈ 4.65 µM)
- IC50 [7]: 2.01 µg/mL (≈ 5.76 µM)
- IC50 [8]: 1.59 µg/mL (≈ 4.56 µM)
- inhibition at 4 µg/mL [10]: 95.2%
- CC50 [17]: 7 µM
- viability at 24 h, 16 µM [18]: 89.8%
- inhibition at 8 µg/mL [19]: 40%
- inhibition at 8 µg/mL [20]: 40%
- inhibition at 8 µg/mL [21]: 40%
- inhibition at 8 µg/mL [22]: 40%
- inhibition at 8 µg/mL [23]: 40%
- inhibition at 8 µg/mL [24]: 40%
- inhibition [11]: Active
- inhibition [12]: Active
- inhibition [13]: Active
- inhibition [14]: Active
- inhibition [15]: Active
- inhibition [16]: Active

SMILES: FC(F)(F)c1cccc(NC(=S)Nc2cccc(Br)c2)c1
- inhibition [1]: Active
- inhibition [2]: Active
- inhibition [3]: Active
- inhibition [4]: Active
- inhibition [5]: Active
- IC50 [6]: 2.8 µg/mL (≈ 7.46 µM)
- IC50 [7]: 3.13 µg/mL (≈ 8.34 µM)
- IC50 [8]: 3.01 µg/mL (≈ 8.02 µM)
- IC50 [9]: 2.34 µg/mL (≈ 6.24 µM)
- inhibition at 4 µg/mL [10]: 87%
- CC50 [17]: 9.3 µM
- viability at 24 h, 16 µM [18]: 91%
- inhibition at 8 µg/mL [19]: 70%
- inhibition at 8 µg/mL [20]: 70%
- inhibition at 8 µg/mL [21]: 70%
- inhibition at 8 µg/mL [22]: 70%
- inhibition at 8 µg/mL [23]: 70%
- inhibition at 8 µg/mL [24]: 70%
- inhibition [11]: Active
- inhibition [12]: Active
- inhibition [13]: Active
- inhibition [14]: Active
- inhibition [15]: Active
- inhibition [16]: Active

— ChEMBL document CHEMBL3616436, “Synthesis, cytotoxicity and antimicrobial activity of thiourea derivatives incorporating 3-(trifluoromethyl)phenyl moiety” (Eur J Med Chem, 2015)
